Most compounds without a hit are left out; they make up all but 1.9% or so of the library.
DNMT1 inh = DNMT1 (human) enzyme inhibition; AID 588458; P26358; inhibition (reported as % activation of signal), % at 10 µM; DNMT1 molecular beacon, Hinp1I cleavage, fluorescence; 360,000 tested, 0.83% active; in the data active = inhibition above about 50%
Scp1 inh = blocks human Scp-1 phosphatase activity; Q9GZU7; Recombinant Scp1, phosphopeptide, malachite green phosphate absorbance; inhibition, % at 20 µM; 340,000 tested, 0.88% active;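 active = inhibition above about 50% at 20 µM, limit read from the data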
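Incubation: 45 min enzyme reaction at room temperature / System: truncated SCP-1 phosphatase (76-261aa) / Reagent: Phospho 17-mer peptide substrate / Buffer or medium: Acidic Tris acetate buffer with magnesium and detergent / Signal: absorbance at 630 nm / Doses: one concentration, 20 µM, with 1.0% DMSO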
CSN inh = blocks human CSN-mediated cullin deneddylation | Q92905 | Purified CSN, SCF-Nedd8-OG deneddylation, fluorescence polarization | inhibition, % at 12.5 µM | 360,000 tested, 0.38% active | AID 651999;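 active = pattern-corrected inhibition above about 35%, with an unprinted fluorescence ratio check between 0.5 and 1.5, limit read from the data, passing the limit was not always enough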
Target sequence (Q92905 whole entry, looked up, one chain of several): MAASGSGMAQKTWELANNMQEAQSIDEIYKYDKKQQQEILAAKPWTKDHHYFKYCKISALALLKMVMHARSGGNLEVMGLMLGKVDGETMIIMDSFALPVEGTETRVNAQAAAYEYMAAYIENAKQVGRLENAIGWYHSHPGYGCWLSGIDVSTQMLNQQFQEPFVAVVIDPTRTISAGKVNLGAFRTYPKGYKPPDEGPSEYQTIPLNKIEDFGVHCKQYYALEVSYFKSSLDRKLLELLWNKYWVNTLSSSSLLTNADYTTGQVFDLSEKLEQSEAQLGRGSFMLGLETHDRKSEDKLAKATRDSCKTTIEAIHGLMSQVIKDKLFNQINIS
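Assay system: purified human Csn5 enzyme expressed in HEK293T cells; measure: % inhibition; also added: SCFSkp2-Nedd8OG substrate at 10 nM final; technique: fluorescence polarization; times: reaction 90 min, room temperature; medium: Tris buffer pH 7.5, NaCl, DTT, Tween-20, trehalose, ovalbumin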
SUMO1-SIM PPI = alters human SUMO1 binding to SIM partners. P63165. SUMO1 binding to a labelled peptide, TR-FRET, 1 h. inhibition, % at 20 µM. 360,000 tested, 0.33% active. AID 602429; in the data active = inhibition above about 37%
Target sequence (P63165 whole entry, looked up): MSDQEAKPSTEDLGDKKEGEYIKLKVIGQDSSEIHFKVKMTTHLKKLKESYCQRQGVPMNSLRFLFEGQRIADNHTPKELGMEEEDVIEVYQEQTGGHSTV
LMPTP block = LMPTP (human) inhibition; inhibition, % at 20 µM; AID 651560; recombinant LMPTP-A, OMFP fluorogenic substrate, fluorescence intensity; 360,000 tested, 0.22% active;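 active = compounds that cut the enzyme signal by at least half of the control window in the single-dose screen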
Target sequence (P24666 whole entry, looked up): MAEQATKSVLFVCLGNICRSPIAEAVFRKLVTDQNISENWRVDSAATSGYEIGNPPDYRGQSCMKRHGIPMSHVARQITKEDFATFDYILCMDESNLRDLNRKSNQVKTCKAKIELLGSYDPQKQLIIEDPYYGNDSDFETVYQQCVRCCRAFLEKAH
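Material: LMPTP-A; amount: 0.625 nM enzyme; doses: single 20 µM dose; times: reaction 50 min, room temperature, dark; technique: fluorescence intensity of OMFP turnover product; benchmarks: no-enzyme and uninhibited controls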
STEP block = inhibitors of human striatal-enriched phosphatase STEP; P54829; recombinant STEP, OMFP fluorogenic substrate, fluorescence; inhibition, % at 20 µM; 360,000 tested, 0.25% active; AID 588621;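 active = inhibition at 20 µM, scaled per plate between control wells, above about 37%, limit read from the data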
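System: isolated STEP enzyme; schedule: 20 min enzyme reaction at room temperature, protected from light; medium: Bis-Tris buffer pH 6.0, 2.5 mM DTT, 0.005% Tween 20; signal: fluorescence, 480/540 nm; dosing: single compound dose of 20 µM, 1% DMSO final; also added: OMFP substrate, 25 µM final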
Scp1 confirm = Scp-1 (human) inhibition, single-dose confirmed; shares compounds with Scp1 inh; recombinant SCP-1 catalytic domain, phosphate release, malachite green absorbance; inhibition, % at 20 µM; 2,500 tested, 61% active; AID 540281
MG interference = interferes with malachite green readout, flagging false Scp-1 hits. apparent inhibition (interference), % at 20 µM. Colorimetric interference counterscreen, malachite green absorbance 630 nm. 2,500 tested, under 10 active. shares compounds with Scp1 inh;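 note: compounds added after enzyme reaction finished so only phosphate colour detection is probed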
Scp-1 Tm shift = validation of human Scp-1 inhibitors by thermal shift binding; 1,500 tested, 25% active; shares compounds with Scp1 inh; thermal shift relative to vanadate control, % at 40 µM; Recombinant SCP1, Sypro Orange thermal shift Tm;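 active = substances whose mean melting-temperature shift, as a percentage of the reference inhibitor's shift, reaches about 5.3%, limit read from the data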
DNMT1 inh conf = DNMT1 inhibition confirmation, single concentration | shares compounds with DNMT1 inh | DNMT1 molecular beacon HinP1I cleavage, fluorescence | inhibition, % at 10 µM | 2,300 tested, 8% active | AID 602385;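 active = average inhibition of at least 30% in the single-concentration confirmation test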
Beacon interf = shows spectral interference in the DNMT1 beacon assay; shares compounds with DNMT1 inh; 2,300 tested, 1% active; activation (fluorescence interference), % at 10 µM; DNMT1 molecular beacon spectral interference counterscreen, fluorescence 485/520;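 active = activation of at least 30% at 10 µM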;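 note: DNMT1 catalytic domain with a HinP1I cleavage step and a FAM/dabcyl DNA beacon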
Each line names hits and unclear results; the compound was inactive in the other large screens (follow-up assays come after a bar, where shown).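 Rule for the calls, unless noted: active = inhibition of at least 30% at 20 µM; inactive = the rest.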

COc1ccc([N+](=O)[O-])cc1NC(=O)CCS(=O)(=O)c1ccc(Br)cc1	DNMT1 inh 78.7, Scp1 inh 95.1 | Scp1 confirm 62.3 | MG interference inactive | Scp-1 Tm shift inactive | DNMT1 inh conf inactive | Beacon interf inactive
CC(CS(=O)(=O)c1ccc2c(c1)NC(=O)CS2)C(=O)NCc1ccccc1Cl (stereo not drawn)	DNMT1 inh 93.0, Scp1 inh 76.4, SUMO1-SIM PPI 90.1 | Scp1 confirm 80.7 | MG interference inactive | Scp-1 Tm shift inactive | DNMT1 inh conf inactive | Beacon interf inactive
C=CCn1c(COc2ccc(F)cc2)nnc1SCC(=O)NC(=O)NCc1ccco1	DNMT1 inh 74.0, Scp1 inh 61.0 | Scp1 confirm 56.0 | MG interference inactive | Scp-1 Tm shift inactive | DNMT1 inh conf inactive | Beacon interf inactive
CCOC(=O)CN1C(=O)S/C(=C\c2ccc(-c3ccc(C(=O)O)c(Cl)c3)o2)C1=O	DNMT1 inh 64.8, Scp1 inh 90.0, STEP block 90.5 | Scp1 confirm 58.5 | MG interference inactive | Scp-1 Tm shift 11.9 | DNMT1 inh conf inactive | Beacon interf inactive
CCOC(=O)c1c(NC(=O)Cc2ccccc2)sc2c1CCN(C)C2	none
COc1ccc(C)cc1NC(=O)CCS(=O)(=O)c1ccc2c(c1)oc(=O)n2C	none
O=C(Oc1ccccc1)c1cccc2cccc(C(=O)Oc3ccccc3)c12	none (no result: DNMT1 inh, CSN inh, SUMO1-SIM PPI, LMPTP block, STEP block)
CN1CCN(S(=O)(=O)c2ccc(N(C)Cc3cccs3)nc2)CC1	none
Cc1cccc2sc(NC(=O)C3CCN(S(=O)(=O)c4cc([N+](=O)[O-])ccc4Cl)CC3)nc12	DNMT1 inh 57, Scp1 inh 80 | Scp1 confirm 54 | MG interference inactive | Scp-1 Tm shift 12 | DNMT1 inh conf inactive | Beacon interf inactive
O=c1c2c(nc3cc(-c4ccccc4Cl)[nH]n13)CCS2	DNMT1 inh 77.0, Scp1 inh 64.3, CSN inh 80.9 | Scp1 confirm inactive | MG interference inactive | DNMT1 inh conf inactive | Beacon interf inactive
O=C(O)C1C2C=CC(CC2)C1C(=O)O (stereo not drawn)	DNMT1 inh 77, Scp1 inh 102 | Scp1 confirm 72 | MG interference inactive | Scp-1 Tm shift inactive | DNMT1 inh conf inactive | Beacon interf inactive
CCOc1ccc2c(c1)[N+](C)(C)C(C)(C)C=C2C	none
CC(CCc1ccccc1)NC(=O)COC(=O)c1ccc(NC(N)=O)cc1 (stereo not drawn)	none
O=c1cc(CSc2nnc(-c3cccs3)n2Cc2ccccc2)nc2sc3ccccc3n12	DNMT1 inh 95.9, Scp1 inh 74.6 | Scp1 confirm 68.1 | MG interference inactive | Scp-1 Tm shift inactive | DNMT1 inh conf inactive | Beacon interf inactive
O=C(NC1=NCCS1)C1CCN(S(=O)(=O)c2cc([N+](=O)[O-])ccc2Cl)CC1	DNMT1 inh 76, Scp1 inh 91 | Scp1 confirm 77 | MG interference inactive | Scp-1 Tm shift 11 | DNMT1 inh conf inactive | Beacon interf inactive
COC1=C/C(=C/c2c(N)n3c(nc2=O)sc2cc(S(C)(=O)=O)ccc23)C=CC1=O	none
Cc1c(/C(O)=C2/C(=O)C(=O)N(CCN3CCOCC3)C2c2cccs2)cnn1-c1ccccc1 (stereo not drawn)	none | Scp1 confirm inactive | MG interference inactive
Cc1nc2ccccn2c1C(=O)N/N=C/c1ccc([N+](=O)[O-])o1	DNMT1 inh 64.1, Scp1 inh 67.0 | Scp1 confirm 52.8 | MG interference inactive | Scp-1 Tm shift 11.7 | DNMT1 inh conf inactive | Beacon interf inactive
CC(C)C(C)NC(=O)COC(=O)c1cccc(C(=O)OCC(=O)NC(C)C(C)C)n1 (stereo not drawn)	none
COc1ccccc1-c1n[nH]nc1C1=CC(=O)C[C@H](c2ccc(F)cc2)C1	none (no result: Scp1 inh)
O=C(/C=C/c1ccco1)NCC1OCCc2ccccc21 (stereo not drawn)	DNMT1 inh 56.2, Scp1 inh 91.1 | Scp1 confirm 62.3 | MG interference inactive | Scp-1 Tm shift inactive | DNMT1 inh conf inactive | Beacon interf inactive
C/C(=N\Nc1ccc(Cl)c(C(=O)O)c1)c1cccs1	none
O=C(NC1CC1)C1CCN(S(=O)(=O)c2cc([N+](=O)[O-])ccc2Cl)CC1	DNMT1 inh 90, Scp1 inh 76 | Scp1 confirm 69 | MG interference inactive | Scp-1 Tm shift 11 | DNMT1 inh conf inactive | Beacon interf inactive
O=C(CSc1ccsc1[N+](=O)[O-])Nc1cccc(F)c1	DNMT1 inh 95.6, Scp1 inh 75.2 | Scp1 confirm 58.5 | MG interference inactive | Scp-1 Tm shift 9.1 | DNMT1 inh conf inactive | Beacon interf inactive
O=C(c1ccco1)N1CCN(C(=O)c2ccc(-c3ccc([N+](=O)[O-])cc3)o2)CC1	DNMT1 inh 63, Scp1 inh 90, SUMO1-SIM PPI 74 | Scp1 confirm inactive | MG interference inactive | DNMT1 inh conf inactive | Beacon interf inactive
O=C(c1cnn2c(C(F)(F)F)cc(-c3ccc4c(c3)OCO4)nc12)N1CCCCC1	none
O=C(CCS(=O)(=O)c1ccc(Br)cc1)Nc1cc(F)ccc1F	DNMT1 inh 62.5, Scp1 inh 73.2 | Scp1 confirm 57.9 | MG interference inactive | Scp-1 Tm shift inactive | DNMT1 inh conf inactive | Beacon interf inactive
Cc1ccc(Cl)cc1Nc1nc(-c2sc(NC(=O)c3ccco3)nc2C)cs1	none
Cc1cc(-n2c(SCCC#N)nnc2-c2cccnc2)ccc1Cl	none
CC(C)[C@H](NC(=O)Cc1ccccc1)C(=O)OCc1cc(=O)n2c(n1)sc1ccccc12	DNMT1 inh 88.0, Scp1 inh 76.1 | Scp1 confirm 58.8 | MG interference inactive | Scp-1 Tm shift inactive | DNMT1 inh conf inactive | Beacon interf inactive

Bioassay records (PubChem)
